Data as given in ChEMBL document CHEMBL1781879, “Synthesis and biological characterization of arylomycin B antibiotics” (2011).
Values after ≈ are worked out from the molar mass of the structure shown.

Legend:
Lactococcus lactis = test: Antibacterial activity against 1 x 10^7 CFU/mL Lactococcus lactis ATCC 19257 in trypticase soy yeast broth after 24 hrs by CLSI broth microdilution method; format: functional; conditions: ATCC 19257, 24 h
Outline: (§1)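 CLSI broth microdilution. Bacteria from solid media were suspended in the test broth at 1×10^7 cfu/ml, and 5 μl was added to 100 μl medium containing compound. Media were cation-adjusted Mueller Hinton II (R. opacus, S. epidermidis), Todd Hewitt (S. pyogenes, S. pneumoniae) and Trypticase Soy Yeast broth (L. lactis). MIC was the lowest concentration inhibiting visible growth, from at least three independent experiments.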

[1] = Antibacterial activity against 1 x 10^7 CFU/mL Staphylococcus epidermidis RP62A PAS9002 harboring Sps1B-S31P mutant in cation-adjusted Mueller Hinton 2 broth after 24 hrs by CLSI broth microdilution method; format: functional; conditions: PAS9002, 24 h
Outline: (§2)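 CLSI broth microdilution in cation-adjusted Mueller Hinton II broth. Inoculum made by suspending organisms grown on solid media in the same broth and diluting to 1×10^7 CFU/ml; 5 μl added to 100 μl medium containing graded compound concentrations. MIC is the lowest concentration preventing visible growth, from at least three independent experiments.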

Streptococcus pyogenes = test: Antibacterial activity against 1 x 10^7 CFU/mL Streptococcus pyogenes M1-5448 in Todd Hewitt broth after 24 hrs by CLSI broth microdilution method; format: functional; conditions: M1-5448, 24 h; outline: as §1
Pseudomonas aeruginosa = test: Antibacterial activity against 1 x 10^7 CFU/mL Pseudomonas aeruginosa PAO1 PAS2008 harboring LepB P84L mutant in cation-adjusted Mueller Hinton 2 broth after 24 hrs by CLSI broth microdilution method; format: functional; conditions: PAO1 PAS2008, 24 h; outline: as §2
[2] = Antibacterial activity against 1 x 10^7 CFU/mL Escherichia coli MG1655 PAS0260 harboring LepB P84L mutant in cation-adjusted Mueller Hinton 2 broth after 24 hrs by CLSI broth microdilution method; format: functional, Escherichia coli str. K-12 substr. MG1655; conditions: PAS0260, 24 h; outline: as §2
Prescottella equi = test: Antibacterial activity against 1 x 10^7 CFU/mL Rhodococcus equi ATCC 6939 in cation-adjusted Mueller Hinton 2 broth after 24 hrs by CLSI broth microdilution method; format: functional; conditions: Rhodococcus (subgen. Prescottella) equi, ATCC 6939, 24 h; outline: as §2
[3] = Antibacterial activity against 1 x 10^7 CFU/mL Staphylococcus aureus NCTC 8325 PAS8001 harboring SpsB P29S mutant in cation-adjusted Mueller Hinton 2 broth after 24 hrs by CLSI broth microdilution method; format: functional, Staphylococcus aureus subsp. aureus NCTC 8325; conditions: PAS8001, 24 h; outline: as §2
Streptococcus agalactiae = test: Antibacterial activity against 1 x 10^7 CFU/mL Streptococcus agalactiae COH1 after 24 hrs by CLSI broth microdilution method; format: functional; conditions: COH1, 24 h
Outline: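 Streptococcus agalactiae tested by CLSI broth microdilution in both cation-adjusted Mueller Hinton II and Todd Hewitt broth. Inoculum was a suspension from solid media at 1×10^7 cfu/ml, with 5 μl added to 100 μl medium containing compound. MIC was the lowest concentration inhibiting visible growth, from at least three independent experiments.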

[4] = tested on: Corynebacterium glutamicum; test: Antibacterial activity against 1 x 10^7 CFU/mL Corynebacterium glutamicum ATCC 44475 in cation-adjusted Mueller Hinton 2 broth after 24 hrs by CLSI broth microdilution method; format: functional; conditions: ATCC 44475, 24 h; outline: as §2
[5] = tested on: Staphylococcus epidermidis; test: Antibacterial activity against 1 x 10^7 CFU/mL wild-type Staphylococcus epidermidis RP62A in cation-adjusted Mueller Hinton 2 broth after 24 hrs by CLSI broth microdilution method; format: functional; outline: as §1
Rhodococcus opacus = test: Antibacterial activity against 1 x 10^7 CFU/mL Rhodococcus opacus DSM 1069 in cation-adjusted Mueller Hinton 2 broth after 24 hrs by CLSI broth microdilution method; format: functional; conditions: DSM 1069, 24 h; outline: as §1
Brevibacillus brevis = test: Antibacterial activity against 1 x 10^6 CFU/mL Brevibacillus brevis ATCC 8246 in cation-adjusted Mueller Hinton 2 broth after 24 hrs by CLSI broth microdilution method; format: functional; conditions: ATCC 8246, 24 h
Outline: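 Brevibacillus brevis: 10⁶ cfu inoculated into 1 ml cultures in cation-adjusted Mueller Hinton II broth with compound and 1% DMSO final. Parallel tubes used 0.8% nutrient broth with 0.5% NaCl or without NaCl. Cultures shaken at 28 °C for 24 h. MIC was the lowest concentration inhibiting visible growth.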

Streptococcus pneumoniae = test: Antibacterial activity against 1 x 10^7 CFU/mL Streptococcus pneumoniae R800 in Todd Hewitt broth after 24 hrs by CLSI broth microdilution method; format: functional; conditions: R800, 24 h; outline: as §1

Compound | MIC (Lactococcus lactis) [µg/mL] | MIC [1] [µg/mL] | MIC (Streptococcus pyogenes) [µg/mL] | MIC (Pseudomonas aeruginosa) [µg/mL] | MIC [2] [µg/mL] | MIC (Prescottella equi) [µg/mL] | MIC [3] [µg/mL] | MIC (Streptococcus agalactiae) [µg/mL] | MIC [4] [µg/mL] | MIC [5] [µg/mL] | MIC (Rhodococcus opacus) [µg/mL] | MIC (Brevibacillus brevis) [µg/mL] | MIC (Streptococcus pneumoniae) [µg/mL]
CCCCCCCCCCCCCCCC(=O)N(C)[C@H](CO)C(=O)N[C@H](C)C(=O)NCC(=O)N(C)[C@@H]1C(=O)N[C@@H](C)C(=O)N[C@H](C(=O)O)Cc2cc(c(O)c([N+](=O)[O-])c2)-c2cc1ccc2O | 32 (≈ 34.6 µM) | 8 (≈ 8.64 µM) | 4 (≈ 4.32 µM) | 4 (≈ 4.32 µM) | 2 (≈ 2.16 µM) | 32 (≈ 34.6 µM) | 4 (≈ 4.32 µM) | 8 (≈ 8.64 µM) | 2 (≈ 2.16 µM) | 0.25 (≈ 0.27 µM) | 4 (≈ 4.32 µM) | > 64 | 16 (≈ 17.3 µM)
CCCCCCCCCCCCCCCC(=O)N(C)[C@H](CO)C(=O)N[C@H](C)C(=O)NCC(=O)N(C)[C@@H]1C(=O)N[C@@H](C)C(=O)N[C@H](C(=O)O)Cc2cc(N)c(O)c(c2)-c2cc1ccc2O |  |  |  | 32 (≈ 35.7 µM) | 16 (≈ 17.9 µM) |  | 64 (≈ 71.4 µM) |  |  | 8 (≈ 8.93 µM) |  | > 64 | 
CCCCCCCCCCCCCCCC(=O)N(C)[C@H](CO)C(=O)N[C@H](C)C(=O)NCC(=O)N(C)[C@@H]1C(=O)N[C@@H](C)C(=O)N[C@H](C(=O)O)Cc2ccc(O)c(c2)-c2cc1ccc2O [ARYLOMYCIN C16] | 16 (≈ 18.2 µM) | 8 (≈ 9.08 µM) | 8 (≈ 9.08 µM) | 4 (≈ 4.54 µM) | 2 (≈ 2.27 µM) | 16 (≈ 18.2 µM) | 4 (≈ 4.54 µM) | > 128 | 2 (≈ 2.27 µM) | 0.25 (≈ 0.284 µM) | 1 (≈ 1.13 µM) | > 64 | 8 (≈ 9.08 µM)
